In brackets after ≈: the same amount, converted by molar mass.
Experiments:
[1] = Cytotoxicity against human MCF7 cells assessed as growth inhibition at 10 uM after 72 hrs by MTT assay; assay type: cell-based
Outline: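 MCF-7 cells in DMEM with 10% FBS, plated at 10,000 cells/well. After 72 h, MTT was added at 0.5 mg/mL final for 3 h at 37 °C. Formazan was dissolved in SDS–HCl (20% SDS, 0.02 M HCl) and absorbance read at 570 nm.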

[2] = system: Trypanosoma cruzi; test: Antiprotozoal activity against epimastigotes of Trypanosoma cruzi Y by alamar blue assay; assay type: functional, organism-based
Outline: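 Y-strain epimastigotes grown at 28 °C in LIT medium with 10% (v/v) heat-inactivated FBS. Growth inhibition was measured by the same Alamar Blue colorimetric method used for Leishmania promastigotes.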

[3] = system: Leishmania amazonensis; test: Antiprotozoal activity against promastigotes of Leishmania amazonensis MHOM/ BR/77/LTB0016 after 72 hrs by alamar blue assay; assay type: functional, organism-based; settings: MHOM/ BR/77/LTB0016, 72 h
Outline: (§1)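 Log-phase promastigotes at 10^6/well in phenol-red-free RPMI 1640. Serum was heat-inactivated FBS at 20% for L. donovani and 10% for L. amazonensis. Cells were exposed to compound serial dilutions with 10% Alamar Blue at 26 °C for 72 h and read at 570 nm with a 630 nm reference. IC50 was taken by linear regression with 95% confidence limits. Three experiments were run in duplicate and analysed by paired two-tailed t-test.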

[4] = system: Leishmania donovani; test: Antiprotozoal activity against promastigotes of Leishmania donovani MHOM/IN/90/GE1F8R after 72 hrs by alamar blue assay; assay type: functional, organism-based; outline: as §1

Structure (SMILES) | inhibition at 72 h, 10 µM [1] | IC50 [2] | IC50 [3] | IC50 [4]
COc1ccc(-c2ccc3cccc4c3c2C(=O)C(O)=C4)cc1 | 19% | > 100 µg/mL | > 100 µg/mL | > 100 µg/mL
O=C1C(O)=Cc2cccc3ccc(-c4ccccc4)c1c23 | 22% | > 100 µg/mL | > 100 µg/mL | > 100 µg/mL
COC1=Cc2cccc3ccc(-c4ccc(OC)cc4)c(c23)C1=O | 15% | > 100 µg/mL | > 100 µg/mL | > 100 µg/mL
COC1c2cccc3ccc(-c4ccccc4)c(c23)C(=O)C1O (configuration not stated) | 17% | > 100 µg/mL | > 100 µg/mL | > 100 µg/mL
COc1ccc(-c2ccc3cccc4c3c2C(=O)C(O)C4O)cc1 (configuration not stated) | – | > 100 µg/mL | > 100 µg/mL | > 100 µg/mL
O=C1C(O)=Cc2c(-c3ccccc3)ccc3cccc1c23 | 19% | > 100 µg/mL | > 100 µg/mL | > 100 µg/mL
O=C1C=Cc2cccc3ccc(-c4ccccc4)c1c23 | 5% | > 100 µg/mL | > 100 µg/mL | > 100 µg/mL
COc1ccc(-c2ccc3cccc4c3c2C=CC4=O)cc1 | 17% | 11.4 µg/mL (≈ 39.8 µM) | 4.43 µg/mL (≈ 15.5 µM) | > 100 µg/mL
O=C1C(O)=Cc2c(-c3ccc(O)cc3)ccc3cccc1c23 | 12% | > 100 µg/mL | > 100 µg/mL | > 100 µg/mL
N#Cc1ccc2cccc3c2c1C(=O)C=C3 | 44% | > 100 µg/mL | 3.73 µg/mL (≈ 18.2 µM) | 1.02 µg/mL (≈ 4.97 µM)
COC1=Cc2cccc3ccc(-c4ccccc4)c(c23)C1=O | 14% | 48.3 µg/mL (≈ 169 µM) | 9.04 µg/mL (≈ 31.6 µM) | 29.9 µg/mL (≈ 104 µM)
O=C1C=Cc2cccc3ccc(-c4ccccn4)c1c23 | 0% | > 100 µg/mL | 53.2 µg/mL (≈ 207 µM) | > 100 µg/mL
O=C1C=Cc2cccc3ccc(-c4ccco4)c1c23 | 14% | > 100 µg/mL | 8.39 µg/mL (≈ 34.1 µM) | > 100 µg/mL
Cc1cccc(C)c1-c1ccc2cccc3c2c1C(=O)C=C3 | 1% | 49.8 µg/mL (≈ 175 µM) | 42.8 µg/mL (≈ 151 µM) | 27.8 µg/mL (≈ 97.8 µM)
O=C1C=Cc2cccc3ccc(-c4cccs4)c1c23 | 4% | > 100 µg/mL | 14.5 µg/mL (≈ 55.3 µM) | > 100 µg/mL
OC1(c2ccccn2)C=Cc2cccc3ccc(-c4ccccn4)c1c23 (configuration not stated) | 0% | > 100 µg/mL | > 100 µg/mL | > 100 µg/mL
O=C1C(O)=Cc2cccc3ccc(-c4ccc(O)cc4)c1c23 | 23% | > 100 µg/mL | > 100 µg/mL | > 100 µg/mL
Oc1ccc2cccc3c2c1C(c1ccco1)C=C3 (configuration not stated) | – | > 100 µg/mL | > 100 µg/mL | > 100 µg/mL
COc1ccc(C2=CC(=O)c3cccc4cccc2c34)cc1 | 2% | > 100 µg/mL | > 100 µg/mL | > 100 µg/mL
COc1ccc(-c2ccc3cccc4c3c2C(=O)C=C4)cc1 | 13% | > 100 µg/mL | 0.83 µg/mL (≈ 2.9 µM) | > 100 µg/mL
O=C1C=Cc2cccc3cccc1c23 [PERINAPHTHENONE] | 0% | 2.62 µg/mL (≈ 14.5 µM) | 27.3 µg/mL (≈ 151 µM) | 65.1 µg/mL (≈ 361 µM)
